Series [1] concerns Staphylococcus aureus. The experiment in a line: Antibacterial activity against methicillin-resistant Staphylococcus aureus ATCC 33591 after 24 hrs by tecan plate reader analysis. It counts as functional. The following applies: ATCC 33591, 24 h. The method, boiled down: (§1)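 Colony grown 24 h on NB agar at 37 °C, then 6 h in nutrient broth to mid-log (10⁸ CFU/mL by drop plating), diluted to 10⁵ CFU/mL in Mueller Hinton broth; added 9:1 to two-fold serial compound dilutions in MHB. Incubated 24 h, 37 °C; OD600 read. Triplicate per concentration, experiment run twice; MIC taken from the range of triplicate OD values.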

The test system of series [2] is Staphylococcus aureus. The experiment in a line: Antibacterial activity against methicillin-resistant Staphylococcus aureus R3545 clinical isolate after 24 hrs by tecan plate reader analysis. The class given is functional. The settings on record: R3545, 24 h. The method, boiled down:
as §1

The subject of series [3] is Staphylococcus aureus. The experiment in a line: Antibacterial activity against methicillin-resistant Staphylococcus aureus R3889 clinical isolate after 24 hrs by tecan plate reader analysis. It counts as functional. The settings on record: R3889, 24 h. The method in brief: as §1
Series [4] deals with Staphylococcus aureus. The experiment in a line: Antibacterial activity against methicillin-resistant Staphylococcus aureus R3890 clinical isolate after 24 hrs by tecan plate reader analysis. The class given is functional. The settings on record: R3890, 24 h. The method in brief:
as §1

The subject of a further series is Escherichia coli. The experiment in a line: Antibacterial activity against Escherichia coli MTCC 443 after 24 hrs by tecan plate reader analysis. The settings on record: MTCC 443, 24 h. It counts as functional. The method, boiled down: (§2)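 Broth microdilution MIC. Glycerol stocks grown on MacConkey agar 24 h at 37 °C, then a single colony in nutrient broth 6 h to mid-log (~10⁸ CFU/mL). Cells diluted to 10⁵ CFU/mL in Mueller Hinton broth and added to two-fold compound dilutions. Incubated 24 h at 37 °C, OD600 read. Triplicate wells, experiment run twice.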

Another series concerns Acinetobacter baumannii. The experiment in a line: Antibacterial activity against Acinetobacter baumannii MTCC 1425 after 24 hrs by tecan plate reader analysis. The class given is functional. The settings on record: MTCC 1425, 24 h. The method, boiled down: as §2
A further series deals with Klebsiella pneumoniae. The experiment in a line: Antibacterial activity against Klebsiella pneumoniae ATCC 700603 after 24 hrs by tecan plate reader analysis. The class given is functional. The settings on record: Klebsiella pneumoniae, 700603, 24 h. The method, boiled down: as §2
The test system of another series is Pseudomonas aeruginosa. The experiment in a line: Antibacterial activity against Pseudomonas aeruginosa MTCC 424 after 24 hrs by tecan plate reader analysis. It counts as functional. The following applies: MTCC 424, 24 h. The method in brief:
as §2

Series [5] can be described thus: Hemolytic activity in human erythrocytes after 1 hr. It counts as ADME, cell-based, Erythrocyte. The method, boiled down: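 Heparinized donor blood. Erythrocytes washed three times in PBS and resuspended to 5 vol%, then mixed 3:1 with compound serially diluted in water. Incubated 1 h at 37 °C and centrifuged. Supernatant A540 read; % hemolysis relative to water and 0.1 vol% Triton-X controls.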

Series [6] is described as follows: Selectivity index, ratio of HC50 for human erythrocytes to MIC for Escherichia coli MTCC 443. It counts as toxicity. The following applies: read-out: Selectivity Index.

Converted amounts (≈) assume the structure as drawn.

As usually defined, the MIC is the lowest concentration that inhibits growth of the organism. Broadly, the HC50 is the concentration giving 50% haemolysis.

For `COc1cccc(OC)c1C(=O)N[C@@H]1C(=O)N2[C@@H]1SC(C)(C)[C@@H]2C(=O)O` [METHICILLIN], the MIC is greater than 32 µg/mL against Staphylococcus aureus [1], 16 to 32 µg/mL (≈ 42.1 to 84.1 µM) against Staphylococcus aureus [2], 16 to 32 µg/mL (≈ 42.1 to 84.1 µM) in the series on Staphylococcus aureus [3] and greater than 32 µg/mL against Staphylococcus aureus [4].
Consider `CCCCCCCCCCCCNC(=O)C[N+](C)(CCO)CCC[N+](C)(CCO)CC(=O)NCCCCCCCCCCCC.[Br-].[Br-]` (centres undefined), for which the MIC in the series on Staphylococcus aureus [1] is 2 µg/mL; against Escherichia coli, 16 µg/mL; in the series with Acinetobacter baumannii it was 8 µg/mL; against Klebsiella pneumoniae it was 128 to 256 µg/mL; against Pseudomonas aeruginosa it was 64 to 128 µg/mL. The HC50 at 1 h in [5] turned out to be 37 µg/mL.
As to `CCCCCCCCNC(=O)C[N+](C)(CCO)CCCCCCCC[N+](C)(CCO)CC(=O)NCCCCCCCC.[Br-].[Br-]` (centres undefined), the MIC in the series with Staphylococcus aureus [1] was 0.5 to 1 µg/mL; in the series with Escherichia coli, 1 to 2 µg/mL; against Acinetobacter baumannii, 8 µg/mL; in the series on Klebsiella pneumoniae it was 8 µg/mL; in the series on Pseudomonas aeruginosa it was 16 µg/mL. The compound also showed an HC50 at 1 h in series [5] of 61 µg/mL.
Turning to `CCCCCCCCNC(=O)C[N+](C)(CCO)CCCCCCCCCCCC[N+](C)(CCO)CC(=O)NCCCCCCCC.[Br-].[Br-]` (centres undefined), the MIC was 0.25 µg/mL in the series on Staphylococcus aureus [1]; 0.5 to 1 µg/mL in the series on Escherichia coli; 2 µg/mL in the series on Acinetobacter baumannii; 2 µg/mL against Klebsiella pneumoniae; 4 µg/mL against Pseudomonas aeruginosa. In [5], this compound had an HC50 at 1 h of 12 µg/mL.
As to `CCCCCCCCCCNC(=O)C[N+](C)(CCO)CCCCCCCCCCCC[N+](C)(CCO)CC(=O)NCCCCCCCCCC.[Br-].[Br-]` (centres undefined), the MIC is 2 µg/mL against Staphylococcus aureus [1]; 4 µg/mL against Escherichia coli; 2 µg/mL against Acinetobacter baumannii; 16 µg/mL in the series on Klebsiella pneumoniae; 32 µg/mL against Pseudomonas aeruginosa. Moreover, the HC50 at 1 h in [5] came out at 16 µg/mL.
As to `CCCCCCCCNC(=O)C[N+](C)(CCO)CCCCCCCCCC[N+](C)(CCO)CC(=O)NCCCCCCCC.[Br-].[Br-]` (centres undefined), the MIC in the series on Staphylococcus aureus [1] was 0.25 to 0.5 µg/mL; against Escherichia coli, 0.5 µg/mL; in the series with Acinetobacter baumannii, 4 µg/mL; with Klebsiella pneumoniae, 4 µg/mL; against Pseudomonas aeruginosa, 4 µg/mL. This compound also displayed an HC50 at 1 h in series [5] of 28 µg/mL.
As for `CCCCCCNC(=O)C[N+](C)(CCO)CCCCCC[N+](C)(CCO)CC(=O)NCCCCCC.O=C([O-])C(F)(F)F.O=C([O-])C(F)(F)F` (centres undefined), the MIC against Staphylococcus aureus [1] is 256 µg/mL; against Escherichia coli it was greater than 256 µg/mL; with Acinetobacter baumannii, greater than 256 µg/mL; against Klebsiella pneumoniae, greater than 256 µg/mL; with Pseudomonas aeruginosa, greater than 256 µg/mL. This compound also returned an HC50 at 1 h in series [5] greater than 1020 µg/mL.
`CCCCCCNC(=O)C[N+](C)(CCO)CCCCCCCC[N+](C)(CCO)CC(=O)NCCCCCC.O=C([O-])C(F)(F)F.O=C([O-])C(F)(F)F` (centres undefined): the MIC against Staphylococcus aureus [1] was 128 µg/mL; against Escherichia coli it was 256 µg/mL; against Acinetobacter baumannii it was greater than 256 µg/mL; in the series with Klebsiella pneumoniae, greater than 256 µg/mL; in the series with Pseudomonas aeruginosa it was greater than 256 µg/mL. For the same compound, the HC50 at 1 h in series [5] was greater than 1020 µg/mL.
On to `CCCCCCCCCCNC(=O)C[N+](C)(CCO)CCCCCCCC[N+](C)(CCO)CC(=O)NCCCCCCCCCC.[Br-].[Br-]` (centres undefined), for which the MIC came out at 0.5 µg/mL in the series with Staphylococcus aureus [1]; 1 µg/mL in the series with Escherichia coli; 1 µg/mL with Acinetobacter baumannii; 2 µg/mL in the series with Klebsiella pneumoniae; 4 µg/mL in the series with Pseudomonas aeruginosa. This compound also displayed an HC50 at 1 h in series [5] of 25 µg/mL.
`CCCCCCNC(=O)C[N+](C)(CCO)CCCCCCCCCC[N+](C)(CCO)CC(=O)NCCCCCC.O=C([O-])C(F)(F)F.O=C([O-])C(F)(F)F` (centres undefined): the MIC in the series on Staphylococcus aureus [1] was 8 µg/mL; against Escherichia coli it was 8 µg/mL; against Acinetobacter baumannii it was 256 µg/mL; against Klebsiella pneumoniae, greater than 256 µg/mL; in the series on Pseudomonas aeruginosa, 256 µg/mL. In series [5], this compound came in with an HC50 at 1 h greater than 1020 µg/mL. In addition, the selectivity ratio in series [6] was 125.
